Molecules are shown by their SMILES. Active and inactive are the calls of the source.

The nature of data set [1]: Chemical stability of the compound in RPMI cell culture media assessed as half life at 2 mM. The format is physicochemical. Put shortly: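 Compound at 2 mM incubated in RPMI/FBS 9:1 (v/v) at 37 °C. Decomposition followed by HPLC on a C18 column. Half-life calculated from the degradation course.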
The nature of data set [2]: Cytotoxicity against human CEM-T4 cells assessed as cell viability after 7 days by MTT assay. The format is cell-based. The method in brief:
(§1)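 CEM-T4 cells cultured at 37 °C, 5% CO2 in RPMI/10% FCS containing compound, with neat medium as control. After 7 days, MTT (5 mg/mL solution) added for 3 h at 37 °C. Cells centrifuged, supernatant removed, formazan dissolved in DMSO and read at 560 nm. CC50 and CC90 determined on mock-infected cells.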
A general note: Tetrazolium dyes change colour on reduction, which living cells bring about.

Data set [3] concerns Human immunodeficiency virus 1. Put plainly: Antiviral activity against HIV1 infected in human CEM-T4 cells assessed as reduction in viral protein p24 production preincubated for 24 hrs measured after 8 days by MTT assay. The data set is classed as functional, organism-based. As to conditions: Human immunodeficiency virus 1, CEM-T4. The method in brief:
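CEM-T4 cells, 20000 per well in 200 μL, preincubated 24 h at 37 °C, 5% CO2 in RPMI/10% FCS containing compound at 0,001–20 μM. Cells then inoculated with a known amount of HIV. Viral p24 read after 8 days by the MTT method. Triplicate cultures per concentration.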

Data set [4] is described as follows: Selectivity index, ratio of CC50 for human CEM-T4 cells to EC50 for HIV1 infected human CEM-T4 cells. The format is toxicity, cell-based. As to conditions: read-out: Ratio CC50/EC50. Put shortly: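 Selectivity index calculated as CC50/EC50, both measured in CEM-T4 cells, and rounded.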
For data set [5], the system named is Human immunodeficiency virus 1. Put plainly: Antiviral activity against HIV1 infected in human CEM/TK- cells assessed as inhibition of virus-induced cytopathogenicity. The data set is classed as functional, organism-based.
Data set [6] is described as follows: Cytotoxicity against human CEM-T4 cells assessed as cell viability at 200 uM after 7 days by MTT assay. The format is cell-based. As to conditions: cem-t4, 168 h. The method in brief: as §1
Data set [7] in a line: Dissociation constant, pKa of the compound in aqueous solution. The data set is classed as physicochemical.
Data set [8] can be described thus: Cytotoxicity against human CEM-T4 cells assessed as cell viability at 50 uM after 7 days by MTT assay. The format is cell-based. As to conditions: cem-t4, 168 h. Put shortly: as §1
Data set [9] is described as follows: Cytotoxicity against human CEM-T4 cells assessed as cell viability at 30 uM after 7 days by MTT assay. As to conditions: cem-t4, 168 h. The format is cell-based. Put shortly:
as §1

Data set [10] has as its target Human immunodeficiency virus type 1 reverse transcriptase (Human immunodeficiency virus 1) (UniProt Q72547). The data set is described as follows: Inhibition of HIV1 recombinant reverse transcriptase at <= 3 uM preincubated for 5 mins measured after 1 hr by electrophoresis analysis. Put shortly: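 Recombinant HIV-1 RT preincubated 5 min at 45 °C with compound in 50 mM Tris-HCl pH 8.3, 75 mM KCl, 3 mM MgCl2, 10 mM DTT. Started with dNTPs (50 μM final) and run 60 min at 45 °C. Products resolved on 12% denaturing PAGE and imaged by autoradiography. Fully extended product quantified.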

In data set [11] the test system is Human immunodeficiency virus 1. Put plainly: Antiviral activity against HIV1 infected in human CEM/TK+ cells assessed as inhibition of virus-induced cytopathogenicity. The format is functional, organism-based.
Data set [12] can be described thus: Chemical stability of the compound in RPMI cell culture media assessed as compound decomposition by HPLC analysis in presence of human MT4 cells. The data set is classed as ADME, cell-based. The method in brief:
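Compound incubated at 37 °C in RPMI cell culture medium in the presence of MT-4 cells. Degradation rate and decomposition products followed by HPLC on a C18 column.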

In the case of `CCN(CC)CC.Cc1cn([C@H]2C[C@H](N=[N+]=[N-])[C@@H](COP(=O)(O)Nc3ccc(Cl)cc3)O2)c(=O)[nH]c1=O`, the half-life (as a rule, the time needed for the level to fall by half in the phase considered) at 2000 µM in data set [1] is greater than 120 h. Moreover, in data set [2], the CC50 (in general, the concentration giving 50% cytotoxicity) at 168 h was 290000 nM and the CC90 at 168 h came out at 360000 nM. In data set [3], the EC50 (usually the concentration needed to bring the measured effect to its halfway point) came out at 20 nM and the EC90 (usually the point of the concentration-response curve where the effect stands at 90%) is 100 nM. For the same compound, the selectivity ratio in [4] was found to be 14500. The inhibition result in data set [5] is “inactive”.
On to `Nc1ccccn1` [2-AMINOPYRIDINE], for which the Activity entry in data set [6] is given as “Non-toxic”. Besides, in data set [3], the EC50 is greater than 20000 nM and the EC90 was greater than 20000 nM. In data set [4], the selectivity ratio was less than 10.
For the compound `O=c1ccn([C@H]2CC[C@@H](COP(=O)(O)Nc3ccncc3)O2)c(=O)[nH]1`, the pKa – broadly, the pH at which an ionisable group is half protonated – in [7] is less than 8. In addition, the half-life at 2000 µM in data set [1] is 32.1 h. Moreover, in [3], the EC50 was 200 nM and the EC90 came to 1350 nM. The selectivity ratio in data set [4] was greater than 250. Also, the inhibition entry in [5] was “inactive”. Moreover, the Activity entry in data set [8] is on record as “Non-toxic”.
In data set [7], `COc1ccc(N)cc1` yielded a pKa of 4.58.
On to `CCN(CC)CC.Cc1cn([C@H]2C[C@H](N=[N+]=[N-])[C@@H](COP(=O)(O)Nc3ccccc3)O2)c(=O)[nH]c1=O`, for which, in [1], the half-life at 2000 µM is greater than 120 h. Also, in [2], the half-maximal cytotoxic concentration (CC50) at 168 h was greater than 200000 nM and the CC90 at 168 h is greater than 200000 nM. For the same compound, in [3], the EC50 is 600 nM and the EC90 is greater than 10000 nM. Moreover, the selectivity ratio in data set [4] was greater than 300. Moreover, the inhibition result in data set [5] is “inactive”.
The compound `Nc1ccc(Cl)cc1` [4-CHLOROANILINE] had a pKa in data set [7] of 3.99.
For the compound `Cc1cn([C@H]2C[C@H](N=[N+]=[N-])[C@@H](COP(=O)(O)O)O2)c(=O)[nH]c1=O` [AZIDOTHYMIDINE MONOPHOSPHATE], the half-life at 2000 µM in [1] was 3.6 h. Also, the CC50 at 168 h in data set [2] was found to be 100000 nM. Moreover, in [3], the EC50 worked out at 10 nM. Moreover, the selectivity ratio in data set [4] worked out at 10000.
Consider `O=c1ccn([C@H]2CC[C@@H](COP(=O)(O)Nc3ccccc3)O2)c(=O)[nH]1`, for which the inhibition entry in data set [5] was “inactive”.
Turning to `O=c1ccn([C@H]2CC[C@@H](COP(=O)(O)Nc3cccnc3)O2)c(=O)[nH]1`, in data set [1], the half-life at 2000 µM was 27.9 h. In data set [3], the EC50 is greater than 10000 nM and the EC90 was greater than 10000 nM. The selectivity ratio in data set [4] was less than 3. Besides, the inhibition result in data set [5] was “inactive”. For the same compound, the Activity entry in data set [9] was “Non-toxic”.
Consider `Nc1cccnc1`, for which, in data set [7], the pKa is 6.03. Further, the Activity result in [6] is recorded as “Non-toxic”. Also, in data set [3], the EC50 is greater than 20000 nM and the EC90 was greater than 20000 nM. Further, in [4], the selectivity ratio is less than 10.
In the case of `Nc1ccncc1` [DALFAMPRIDINE], the pKa in data set [7] was found to be 9.13. Besides, in data set [6], the Activity entry is on record as “Non-toxic”. Besides, in data set [3], the EC50 was greater than 20000 nM and the EC90 is greater than 20000 nM. Besides, in [4], the selectivity ratio was less than 10.
For the compound `Cc1cn([C@H]2C[C@H](N=[N+]=[N-])[C@@H](COP(=O)(O)Nc3ccncc3)O2)c(=O)[nH]c1=O`, in [7], the pKa was less than 8. Besides, the half-life at 2000 µM in [1] is greater than 120 h. For the same compound, the Activity result in [6] is “Non-toxic”. For the same compound, the EC50 in data set [3] came to 1.1 nM. For the same compound, the EC90 in data set [3] was determined as 6 nM. Besides, the selectivity ratio in data set [4] is greater than 182000. Further, the inhibition result in [10] and in data set [5] was “inactive” in each case. For the same compound, in data set [11], the inhibition result is “Active”. For the same compound, the Stability entry in [12] is on record as “Stable”.
With `Cc1cn([C@H]2C[C@H](N=[N+]=[N-])[C@@H](COP(=O)(O)Nc3cccnc3)O2)c(=O)[nH]c1=O`, the half-life at 2000 µM in data set [1] was 73.3 h. The Activity result in [6] was “Non-toxic”. The EC50 in [3] was 2.3 nM. In [3], the EC90 was determined as 9 nM. In data set [4], the selectivity ratio was greater than 87000. Moreover, the inhibition entry in data set [10] and in [5] was “inactive” each time. Moreover, the inhibition result in [11] was “Active”. Also, in data set [12], the Stability entry is “Stable”.
As to `Cc1cn([C@H]2C[C@H](N=[N+]=[N-])[C@@H](CO)O2)c(=O)[nH]c1=O` [ZIDOVUDINE], in [2], the CC50 at 168 h is greater than 200000 nM and the CC90 at 168 h is greater than 200000 nM. For the same compound, in data set [3], the EC50 is less than 2 nM and the EC90 stood at 5 nM. Besides, the selectivity ratio in data set [4] is greater than 100000.

The record behind these values is ChEMBL document CHEMBL1828562, “Aryl H-phosphonates 17: (N-aryl)phosphoramidates of pyrimidine nucleoside analogues and their synthesis, selected properties, and anti-HIV activity” (J Med Chem, 2011).
